Assays:
[1] = system: Ribosome; assay: Inhibition of bacterial translation by blocking the function of the ribosomal GTPase center at 400 uM concentration; type: subcellular; conditions: Escherichia coli
Procedure, shortened: (§1)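 Translation inhibition was tested at a single compound concentration, since limited solubility ruled out dose-response data at higher concentrations. Percent inhibition is the mean of three replicate experiments per compound (±10%).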

[2] = system: Ribosome; assay: Inhibition of bacterial translation by blocking the function of the ribosomal GTPase center at 0.17 uM concentration; type: subcellular; conditions: Escherichia coli; procedure, shortened: as §1
[3] = system: Ribosome; assay: Inhibition of bacterial translation by blocking the function of the ribosomal GTPase center at 15 uM concentration; type: subcellular; conditions: Escherichia coli; procedure, shortened: as §1
[4] = system: Ribosome; assay: Inhibition of bacterial translation by blocking the function of the ribosomal GTPase center at 150 uM concentration; type: subcellular; conditions: Escherichia coli; procedure, shortened: as §1
[5] = biological target: Ribosome; assay: Inhibition of bacterial translation by blocking the function of the ribosomal GTPase center; type: subcellular, Escherichia coli

Row | Compound | inhibition [1] | further results
1 | C=C(NC(=O)c1csc(-c2cccnc2)n1)C(=O)N[C@@H](COC(C)(C)C)C(=O)OC | 30% | 
2 | C=C(NC(=O)c1cnccn1)C(=O)N1CCC[C@H]1C(=O)OC | 25% | 
3 | C=C(NC(=O)C(=C)NC(=O)c1csc(C2=N[C@@H]3c4csc(n4)[C@H]4NC(=O)c5csc(n5)[C@H]([C@](C)(O)[C@@H](C)O)NC(=O)[C@H]5CSC(=N5)/C(=C/C)NC(=O)[C@H]([C@@H](C)O)NC(=O)c5csc(n5)[C@]3(CC2)NC(=O)[C@H](C)NC(=O)C(=C)NC(=O)[C@H](C)NC(=O)[C@H]([C@@H](C)CC)N[C@@H]2C=Cc3c([C@H](C)O)cc(nc3[C@H]2O)C(=O)O[C@@H]4C)n1)C(N)=O |  | inhibition [2]: 50%
4 | C=C(NC(=O)c1cnccn1)C(=O)N[C@@H](COC(C)(C)C)C(=O)OC | 15% | 
5 | C=C(NC(=O)c1csc(-c2cccnc2)n1)C(=O)N[C@@H](Cc1c[nH]c2ccccc12)C(=O)OC |  | inhibition [3]: 20%
6 | C=C(NC(=O)c1ccccn1)C(=O)N1CCC[C@H]1C(=O)OC | 4% | 
7 | C=C(NC(=O)c1cnccn1)C(=O)N[C@@H](Cc1cn(C(=O)OC(C)(C)C)c2ccccc12)C(=O)OC |  | inhibition [4]: 10%
8 | C=C(NC(=O)c1csc(-c2cccnc2)n1)C(=O)N1CCC[C@H]1C(=O)OC | 20% | 
9 | C=C(NC(=O)c1csc(-c2ccncc2)n1)C(=O)N[C@@H](COC(C)(C)C)C(=O)OC |  | inhibition [4]: 5%
10 | C=C(NC(=O)c1csc(-c2cccnc2)n1)C(=O)N[C@@H](Cc1cn(C(=O)OC(C)(C)C)c2ccccc12)C(=O)OC |  | IC50 [5]: 40 µM
11 | C=C(NC(=O)c1cnccn1)C(=O)NC(=C)C(=O)OC | 30% | 
12 | C=C(NC(=O)c1ccccn1)C(=O)N[C@@H](Cc1cn(C(=O)OC(C)(C)C)c2ccccc12)C(=O)OC |  | inhibition [4]: 20%
13 | C=C(NC(=O)c1ccccn1)C(=O)N[C@@H](COC(C)(C)C)C(=O)OC | 40% | 
